Measurements as given in ChEMBL document CHEMBL3421560, “Search for factors affecting antibacterial activity and toxicity of 1,2,4-triazole-ciprofloxacin hybrids” (Eur J Med Chem, 2015).
≈ marks a conversion by molar mass, not a printed value.

Legend:
[1] = test system: Bacillus subtilis; assay: Antimicrobial activity against Bacillus subtilis […] after 18 hrs by broth microdilution method; format: functional
[2] = test system: Bacillus cereus; assay: Antimicrobial activity against Bacillus cereus ATCC 10876 after 18 hrs by broth microdilution method; format: functional; details: ATCC 10876, 18 h
[3] = test system: HEK293; assay: Cytotoxicity against HEK293 cells after 72 hrs by MTT assay; format: cell-based; details: Homo sapiens, HEK293, 48 h; in the assay text read “48 hrs” for “72 hrs”
Procedure, shortened: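 HEK-293 (ATCC CRL-1573) in MEM with 10% FBS plus penicillin/streptomycin, seeded 3 x 10^5 cells/well, 24 h at 37 °C, 5% CO2. Treated with compounds diluted from 50 mg/mL DMSO stock into medium with 2% FBS for 48 h. Viability by MTT formazan readout; EC50 relative to control cells, mean ± SD of three independent experiments.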

[4] = test system: Staphylococcus aureus; assay: Ratio of MBC for methicillin-susceptible Staphylococcus aureus ATCC 6538 to MIC for methicillin-susceptible Staphylococcus aureus ATCC 6538; format: functional
Procedure, shortened: (§1)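 MBC taken as lowest concentration giving >99.9% CFU reduction of the initial inoculum; value is MBC divided by MIC for the same strain.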

[5] = test system: Staphylococcus aureus; assay: Ratio of MBC for Staphylococcus aureus Microbank 14001 to MIC for Staphylococcus aureus Microbank 14001; format: functional; procedure, shortened: as §1
[6] = test system: Staphylococcus aureus; assay: Ratio of MBC for methicillin-susceptible Staphylococcus aureus ATCC 25923 to MIC for methicillin-susceptible Staphylococcus aureus ATCC 25923; format: functional; procedure, shortened: as §1
[7] = test system: Proteus mirabilis; assay: Antimicrobial activity against Proteus mirabilis ATCC 12453 after 18 hrs by broth microdilution method; format: functional; details: ATCC 12453, 18 h
[8] = test system: Staphylococcus epidermidis; assay: Antimicrobial activity against Staphylococcus epidermidis ATCC 12228 after 18 hrs by broth microdilution method; format: functional; details: ATCC 12228, 18 h
[9] = test system: Staphylococcus aureus; assay: Antimicrobial activity against Staphylococcus aureus Microbank 14001 after 18 hrs by broth microdilution method; format: functional; details: Microbank 14001, 18 h
[10] = test system: Klebsiella pneumoniae; assay: Antimicrobial activity against Klebsiella pneumoniae ATCC 13883 after 18 hrs by broth microdilution method; format: functional; details: ATCC 13883, 18 h
[11] = test system: Escherichia coli; assay: Antimicrobial activity against Escherichia coli ATCC 25922 after 18 hrs by broth microdilution method; format: functional; details: ATCC 25922, 18 h
[12] = test system: Pseudomonas aeruginosa; assay: Antimicrobial activity against Pseudomonas aeruginosa ATCC 9027 after 18 hrs by broth microdilution method; format: functional; details: ATCC 9027, 18 h
[13] = test system: Micrococcus luteus; assay: Antimicrobial activity against Micrococcus luteus ATCC 10240 after 18 hrs by broth microdilution method; format: functional; details: ATCC 10240, 18 h
[14] = test system: Staphylococcus aureus; assay: Antimicrobial activity against methicillin-susceptible Staphylococcus aureus ATCC 6538 after 18 hrs by broth microdilution method; format: functional; details: ATCC 6538, 18 h
[15] = test system: Staphylococcus aureus; assay: Antimicrobial activity against methicillin-susceptible Staphylococcus aureus ATCC 25923 after 18 hrs by broth microdilution method; format: functional; details: ATCC 25923, 18 h
[16] = test system: Staphylococcus aureus; assay: Ratio of ciprofloxacin MIC to compound MIC for methicillin-susceptible Staphylococcus aureus ATCC 6538; format: functional
[17] = test system: Staphylococcus aureus; assay: Ratio of vancomycin MIC to compound MIC for Staphylococcus aureus Microbank 14001; format: functional
[18] = test system: Staphylococcus aureus; assay: Ratio of ciprofloxacin MIC to compound MIC for methicillin-susceptible Staphylococcus aureus ATCC 25923; format: functional
[19] = test system: Pseudomonas aeruginosa; assay: Ratio of ciprofloxacin MIC to compound MIC for Pseudomonas aeruginosa ATCC 9027; format: functional
[20] = Inhibition of Escherichia coli DNA topoisomerase 4 using kDNA as substrate after 1 hr by agarose gel electrophoresis
Procedure, shortened: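 E. coli topoisomerase IV decatenation kit: kDNA (0.5 µg) with 1 U enzyme in supplied buffer plus varying compound levels, 37 °C for 1 h. Stopped as for the gyrase assay, then 1% agarose in TAE, 1.5 h at 80 V, ethidium bromide. IC50 = concentration blocking 50% conversion to decatenated minicircles, by gel densitometry.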

Structure (SMILES)	MIC [1]	MIC [2]	EC50 [3]	Ratio [4]	Ratio [5]	Ratio [6]	MIC [7]	MIC [8]	MIC [9]	MIC [10]	MIC [11]	MIC [12]	MIC [13]	MIC [14]	MIC [15]	Ratio [16]	Ratio [17]	Ratio [18]	Ratio [19]	IC50 [20]
O=C(O)c1cn(C2CC2)c2cc(N3CCN(Cn4nc(-c5cccc(O)c5)n(-c5ccccc5)c4=S)CC3)c(F)cc2c1=O	0.098 µM (≈ 0.06 µg/mL)	0.19 µM (≈ 0.116 µg/mL)	140 µM	<=4	<=4	<=4	0.024 µM (≈ 0.0147 µg/mL)	0.19 µM (≈ 0.116 µg/mL)	0.39 µM (≈ 0.239 µg/mL)	0.049 µM (≈ 0.03 µg/mL)	0.012 µM (≈ 0.00735 µg/mL)	0.19 µM (≈ 0.116 µg/mL)	1.6 µM (≈ 0.98 µg/mL)	0.39 µM (≈ 0.239 µg/mL)	0.8 µM (≈ 0.49 µg/mL)	–	–	–	–	–
O=C(O)c1cn(C2CC2)c2cc(N3CCN(Cn4nc(-c5cccc(O)c5)n(Cc5ccc(F)cc5)c4=S)CC3)c(F)cc2c1=O	0.023 µM (≈ 0.0148 µg/mL)	0.093 µM (≈ 0.06 µg/mL)	69.5 µM	<=4	<=4	<=4	0.006 µM (≈ 0.00387 µg/mL)	0.19 µM (≈ 0.122 µg/mL)	0.37 µM (≈ 0.239 µg/mL)	0.046 µM (≈ 0.0297 µg/mL)	0.006 µM (≈ 0.00387 µg/mL)	0.093 µM (≈ 0.06 µg/mL)	0.76 µM (≈ 0.49 µg/mL)	0.093 µM (≈ 0.06 µg/mL)	0.37 µM (≈ 0.239 µg/mL)	8	–	–	–	–
COc1ccc(-n2c(-c3cccc(O)c3)nn(CN3CCN(c4cc5c(cc4F)c(=O)c(C(=O)O)cn5C4CC4)CC3)c2=S)cc1	0.37 µM (≈ 0.238 µg/mL)	0.19 µM (≈ 0.122 µg/mL)	114 µM	<=4	<=4	<=4	0.047 µM (≈ 0.0302 µg/mL)	0.19 µM (≈ 0.122 µg/mL)	0.093 µM (≈ 0.0598 µg/mL)	0.093 µM (≈ 0.0598 µg/mL)	0.006 µM (≈ 0.00386 µg/mL)	0.19 µM (≈ 0.122 µg/mL)	1.52 µM (≈ 0.977 µg/mL)	0.37 µM (≈ 0.238 µg/mL)	0.74 µM (≈ 0.476 µg/mL)	–	–	–	–	–
COc1ccc(Cn2c(-c3cccc(O)c3)nn(CN3CCN(c4cc5c(cc4F)c(=O)c(C(=O)O)cn5C4CC4)CC3)c2=S)cc1	0.091 µM (≈ 0.0598 µg/mL)	0.18 µM (≈ 0.118 µg/mL)	62.9 µM	<=4	<=4	<=4	0.023 µM (≈ 0.0151 µg/mL)	0.091 µM (≈ 0.0598 µg/mL)	0.046 µM (≈ 0.0302 µg/mL)	0.091 µM (≈ 0.0598 µg/mL)	0.011 µM (≈ 0.00722 µg/mL)	0.18 µM (≈ 0.118 µg/mL)	1.49 µM (≈ 0.979 µg/mL)	0.091 µM (≈ 0.0598 µg/mL)	0.18 µM (≈ 0.118 µg/mL)	8	15	16	–	–
O=C(O)c1cn(C2CC2)c2cc(N3CCN(Cn4nc(-c5ccc(O)cc5)n(-c5ccc(F)cc5)c4=S)CC3)c(F)cc2c1=O	0.048 µM (≈ 0.0303 µg/mL)	0.095 µM (≈ 0.0599 µg/mL)	106 µM	<=4	<=4	<=4	0.048 µM (≈ 0.0303 µg/mL)	0.095 µM (≈ 0.0599 µg/mL)	0.19 µM (≈ 0.12 µg/mL)	0.19 µM (≈ 0.12 µg/mL)	0.024 µM (≈ 0.0151 µg/mL)	0.38 µM (≈ 0.24 µg/mL)	1.55 µM (≈ 0.978 µg/mL)	0.19 µM (≈ 0.12 µg/mL)	0.19 µM (≈ 0.12 µg/mL)	–	–	16	–	–
COc1ccc(-n2c(-c3ccc(O)cc3)nn(CN3CCN(c4cc5c(cc4F)c(=O)c(C(=O)O)cn5C4CC4)CC3)c2=S)cc1	0.023 µM (≈ 0.0148 µg/mL)	0.19 µM (≈ 0.122 µg/mL)	105 µM	<=4	<=4	<=4	0.023 µM (≈ 0.0148 µg/mL)	0.37 µM (≈ 0.238 µg/mL)	0.093 µM (≈ 0.0598 µg/mL)	0.093 µM (≈ 0.0598 µg/mL)	0.012 µM (≈ 0.00771 µg/mL)	0.023 µM (≈ 0.0148 µg/mL)	1.52 µM (≈ 0.977 µg/mL)	0.19 µM (≈ 0.122 µg/mL)	0.76 µM (≈ 0.488 µg/mL)	–	–	–	31	–
O=C(O)c1cn(C2CC2)c2cc(N3CCNCC3)c(F)cc2c1=O [CIPROFLOXACIN]	0.09 µM (≈ 0.0298 µg/mL)	0.36 µM (≈ 0.119 µg/mL)	–	–	–	–	0.045 µM (≈ 0.0149 µg/mL)	1.48 µM (≈ 0.49 µg/mL)	–	0.36 µM (≈ 0.119 µg/mL)	0.024 µM (≈ 0.00795 µg/mL)	0.72 µM (≈ 0.239 µg/mL)	5.88 µM (≈ 1.95 µg/mL)	0.72 µM (≈ 0.239 µg/mL)	2.96 µM (≈ 0.981 µg/mL)	–	–	–	–	80 µM
